Data taken from PMC6959540 (Nuclear medicine and biology, 2012).

Assays:
hTRPV1 [1] = molecular target: T1, hTRPV1 (Homo sapiens, UniProt Q8NER1); assay: [^3H]RTX competition binding on CHO cells transfected with hTRPV1; conditions: read-out: binding affinity (Kd), [^3H]RTX as radioligand
In short: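 Stable Tet-Off CHO cells expressing human TRPV1 were induced 48 h in tetracycline-free medium, harvested and pelleted. Assay mix: DPBS with Ca2+/Mg2+, BSA 0.25 mg/mL, [3H]RTX 100 pM and varying competitor concentrations; 100 nM unlabelled RTX defined nonspecific binding. Incubation 60 min at 37 °C, ice-cooled, glycoprotein added, membranes pelleted by centrifugation. Pellets and supernatant were scintillation-counted and Ki fitted with the Hill equation.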

rTRPV1 [2] = molecular target: T2, rTRPV1 (Rattus norvegicus, UniProt O35433); assay: [^3H]RTX competition binding on CHO cells transfected with rTRPV1; conditions: read-out: binding affinity (Kd), [^3H]RTX as radioligand
In short: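 A stable Tet-Off CHO line with rat TRPV1 was induced for 48 h in tetracycline-free medium, harvested and pelleted, and pellets were stored at −20 °C. Binding used [3H]RTX (100 pM) plus graded competitor in DPBS with Ca2+/Mg2+ and BSA (0.25 mg/mL), at 37 °C for 60 min. Nonspecific binding was set with 100 nM unlabelled RTX. Membranes were pelleted after glycoprotein addition and scintillation-counted. Parameters came from Hill equation fits.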

hTRPV1 [3] = molecular target: T1, hTRPV1; assay: ^45Ca^2+ uptake in CHO-hTRPV1 cells; type: cell-based
In short: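 Tet-Off CHO-hTRPV1 cells at 50–70% confluency were induced 48 h without tetracycline. Assay medium was DMEM with BSA 0.25 mg/mL, 45Ca2+ 37 kBq/mL and increasing ligand concentrations. Antagonism wells also held capsaicin 75 nM; full-agonist reference was capsaicin 300 nM. After 5 min at 37 °C, cells were washed, lysed in RIPA buffer and scintillation-counted. Each point is the mean of four wells, fitted with the Hill equation.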

rTRPV1 [4] = molecular target: T2, rTRPV1; assay: ^45Ca^2+ uptake in CHO-rTRPV1 cells; type: cell-based
In short: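 CHO-rTRPV1 cells (Tet-Off) were induced for about 48 h without tetracycline. They were then exposed for 5 min at 37 °C to DMEM containing BSA (0.25 mg/mL), 45Ca2+ (37 kBq/mL) and increasing test compound. Agonism was referenced to 300 nM capsaicin, and antagonism was tested against 75 nM capsaicin. Cells were washed, lysed in RIPA buffer and scintillation-counted. Each point was the mean of four wells, fitted to the Hill equation.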

hTRPV1 [5] = molecular target: T1, hTRPV1; conditions: read-out: IC50 reported for hTRPV1; cited from earlier work
[6] = Distribution coefficient n-octanol/phosphate buffer pH 7.4; type: physicochemical; conditions: 1-octanol / 0.025 M phosphate buffer pH 7.4
In short: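 HPLC-purified radiotracer (~37 MBq/mL in saline) was added to equal volumes of n-octanol and 0.025 M sodium phosphate buffer pH 7.4 (n=8). Tubes were vortexed for 1 min at room temperature and centrifuged at 3000 rpm for 10 min. Phase aliquots were weighed and gamma-counted. D was calculated as cpm/mL octanol over cpm/mL buffer, with volumes derived from mass and phase density.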

[7] = Biodistribution in control NMRI mice; type: in vivo; conditions: for % ID / % ID/g: control mice i.v.
In short: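 Male NMRI mice (32–43 g) under pentobarbital (60 mg/kg i.p.) or isoflurane (2% in oxygen) received about 9.25 MBq of radiotracer in saline via a lateral tail vein. They were decapitated at 2, 10 or 60 min p.i. (n=4 per time point). Organs and blood were dissected, weighed and gamma-counted. %ID was organ cpm over total recovered cpm. Blood mass was taken as 7% of body mass.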

TRPV1 receptor [8] = assay: Biodistribution in NMRI mice pretreated with BCTC or SB366791; type: in vivo; conditions: 60 min p.i.
In short: (§1)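 Male NMRI mice (32–43 g), either pretreated s.c. 1 h before tracer or TRPV1−/−. Tracer was diluted in saline (<10% ethanol) and ~9.25 MBq given via lateral tail vein under pentobarbital (60 mg/kg i.p.) or isoflurane (2% in O2). Mice were decapitated at 2, 10 or 60 min (n=4 per time point). Tissues and blood were weighed and gamma-counted, and trigeminal nerve-to-blood activity ratios calculated. Values are mean ± SEM.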

TRPV1 receptor [9] = assay: Biodistribution in TRPV1^-/- mice; type: in vivo; conditions: 60 min p.i.
In short: as §1

[10] = Plasma radiometabolites in mice; type: in vivo; conditions: mouse plasma
[11] = Brain radiometabolites in mice; type: in vivo; conditions: mouse brain
[12] = read-out: antagonist activity (Ki), capsaicin 75 nM
[13] = control mice, pentobarbital, i.v.

T1 sequence (Q8NER1 whole entry): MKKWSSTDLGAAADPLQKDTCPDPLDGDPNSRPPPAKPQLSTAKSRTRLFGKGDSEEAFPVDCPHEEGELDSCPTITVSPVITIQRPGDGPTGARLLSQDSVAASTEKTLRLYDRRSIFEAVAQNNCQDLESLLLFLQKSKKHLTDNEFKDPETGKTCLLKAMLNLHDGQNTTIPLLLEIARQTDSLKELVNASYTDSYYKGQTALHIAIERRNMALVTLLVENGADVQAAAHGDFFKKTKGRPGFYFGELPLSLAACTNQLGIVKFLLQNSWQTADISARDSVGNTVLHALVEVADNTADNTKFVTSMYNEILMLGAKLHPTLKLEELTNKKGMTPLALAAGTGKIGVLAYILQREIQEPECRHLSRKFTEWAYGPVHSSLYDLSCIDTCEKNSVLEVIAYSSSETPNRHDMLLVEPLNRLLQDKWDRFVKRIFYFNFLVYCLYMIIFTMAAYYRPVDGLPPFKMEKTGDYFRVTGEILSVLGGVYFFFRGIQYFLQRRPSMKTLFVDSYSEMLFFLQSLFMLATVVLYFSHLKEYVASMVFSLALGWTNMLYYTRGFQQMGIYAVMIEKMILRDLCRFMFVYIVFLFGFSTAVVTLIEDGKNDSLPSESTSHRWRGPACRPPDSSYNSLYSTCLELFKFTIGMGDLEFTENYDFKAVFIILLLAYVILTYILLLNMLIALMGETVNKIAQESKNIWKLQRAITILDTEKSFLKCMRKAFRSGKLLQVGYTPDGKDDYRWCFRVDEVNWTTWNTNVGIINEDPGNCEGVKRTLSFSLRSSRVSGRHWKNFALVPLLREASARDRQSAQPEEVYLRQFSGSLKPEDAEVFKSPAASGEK
T2 sequence (O35433 whole entry): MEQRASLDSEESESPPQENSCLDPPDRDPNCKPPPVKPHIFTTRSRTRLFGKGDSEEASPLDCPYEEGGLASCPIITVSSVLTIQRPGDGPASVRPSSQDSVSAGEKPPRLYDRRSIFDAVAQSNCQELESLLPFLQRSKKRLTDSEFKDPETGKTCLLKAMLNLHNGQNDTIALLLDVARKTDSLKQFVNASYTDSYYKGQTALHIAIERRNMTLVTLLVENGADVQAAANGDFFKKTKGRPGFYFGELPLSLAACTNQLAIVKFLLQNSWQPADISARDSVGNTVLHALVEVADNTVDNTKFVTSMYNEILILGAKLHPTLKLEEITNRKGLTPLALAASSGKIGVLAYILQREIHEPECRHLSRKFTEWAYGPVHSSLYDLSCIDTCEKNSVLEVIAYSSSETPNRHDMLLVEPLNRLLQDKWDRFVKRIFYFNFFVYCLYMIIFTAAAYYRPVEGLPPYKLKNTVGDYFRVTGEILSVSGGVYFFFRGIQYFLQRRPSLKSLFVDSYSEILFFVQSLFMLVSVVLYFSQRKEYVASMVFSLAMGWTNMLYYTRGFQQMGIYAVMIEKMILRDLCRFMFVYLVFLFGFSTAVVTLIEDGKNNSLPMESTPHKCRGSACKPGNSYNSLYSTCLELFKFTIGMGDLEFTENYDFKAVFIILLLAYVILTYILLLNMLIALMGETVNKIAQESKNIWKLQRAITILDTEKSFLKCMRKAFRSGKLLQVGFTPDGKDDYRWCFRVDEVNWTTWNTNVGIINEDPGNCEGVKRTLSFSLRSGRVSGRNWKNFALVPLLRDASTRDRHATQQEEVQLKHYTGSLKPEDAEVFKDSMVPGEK

COc1cccc(NC(=O)/C=C/c2ccc(Cl)cc2)c1 [SB366791, N-(3-methoxyphenyl)-4-chlorocinnamide]
Kd (hTRPV1 [1]): 280 ± 56 nM
Kd (rTRPV1 [2]): 780 ± 140 nM
agonist effects (hTRPV1 [3]; agonism assay): No agonist effects were observed
Ki (hTRPV1 [3]; [12]): 197 ± 17 nM
agonist effects (rTRPV1 [4]; agonism assay): No agonist effects were observed
Ki (rTRPV1 [4]; [12]): 334 ± 17 nM
IC50 (hTRPV1 [5]): 5.7 nM

[11CH3]Oc1cccc(NC(=O)/C=C/c2ccc(Cl)cc2)c1 [[^11C]SB366791]
log D [6]: 3.5±0.1
% ID ([7]; Bladder+urine, 2 min p.i.): 0.2±0.1 % ID
% ID ([7]; Bladder+urine, 10 min p.i.): 8.0±2.5 % ID
% ID ([7]; Bladder+urine, 60 min p.i.): 25.9±12.0 % ID
% ID ([7]; Blood, 2 min p.i.): 9.9±1.0 % ID
% ID/g ([7]; Blood, 2 min p.i.): 3.6±0.4 % ID/g
% ID ([7]; Blood, 10 min p.i.): 6.9±0.5 % ID
% ID/g ([7]; Blood, 10 min p.i.): 2.6±0.2 % ID/g
% ID ([7]; Blood, 60 min p.i.): 2.3±0.2 % ID
% ID/g ([7]; Blood, 60 min p.i.): 0.8±0.1 % ID/g
% ID/g ([7]; Bone, 2 min p.i.): 1.5±0.2 % ID/g
% ID/g ([7]; Bone, 10 min p.i.): 1.2±0.4 % ID/g
% ID/g ([7]; Bone, 60 min p.i.): 0.9±0.2 % ID/g
% ID ([7]; Carcass, 2 min p.i.): 44.5±3.6 % ID
% ID ([7]; Carcass, 10 min p.i.): 48.6±2.2 % ID
% ID ([7]; Carcass, 60 min p.i.): 19.3±3.3 % ID
% ID ([7]; Cerebellum, 2 min p.i.): 0.4±0.1 % ID
% ID/g ([7]; Cerebellum, 2 min p.i.): 3.9±0.4 % ID/g
% ID ([7]; Cerebellum, 10 min p.i.): 0.1±0.0 % ID
% ID/g ([7]; Cerebellum, 10 min p.i.): 1.1±0.1 % ID/g
% ID ([7]; Cerebellum, 60 min p.i.): 0.0±0.0 % ID
% ID/g ([7]; Cerebellum, 60 min p.i.): 0.3±0.1 % ID/g
% ID ([7]; Cerebrum, 2 min p.i.): 1.2±0.2 % ID
% ID/g ([7]; Cerebrum, 2 min p.i.): 3.7±0.5 % ID/g
% ID ([7]; Cerebrum, 10 min p.i.): 0.4±0.0 % ID
% ID/g ([7]; Cerebrum, 10 min p.i.): 1.2±0.1 % ID/g
% ID ([7]; Cerebrum, 60 min p.i.): 0.1±0.0 % ID
% ID/g ([7]; Cerebrum, 60 min p.i.): 0.3±0.0 % ID/g
% ID ([7]; Heart, 2 min p.i.): 0.9±0.1 % ID
% ID/g ([7]; Heart, 2 min p.i.): 5.0±1.0 % ID/g
% ID ([7]; Heart, 10 min p.i.): 0.3±0.1 % ID
% ID/g ([7]; Heart, 10 min p.i.): 1.8±0.2 % ID/g
% ID ([7]; Heart, 60 min p.i.): 0.1±0.0 % ID
% ID/g ([7]; Heart, 60 min p.i.): 0.6±0.0 % ID/g
% ID ([7]; Intestines, 2 min p.i.): 8.9±0.6 % ID
% ID ([7]; Intestines, 10 min p.i.): 13.0±1.5 % ID
% ID ([7]; Intestines, 60 min p.i.): 33.8±6.2 % ID
% ID ([7]; Kidneys, 2 min p.i.): 4.5±0.2 % ID
% ID/g ([7]; Kidneys, 2 min p.i.): 7.1±0.8 % ID/g
% ID ([7]; Kidneys, 10 min p.i.): 5.0±1.0 % ID
% ID/g ([7]; Kidneys, 10 min p.i.): 7.9±1.2 % ID/g
% ID ([7]; Kidneys, 60 min p.i.): 1.9±0.4 % ID
% ID/g ([7]; Kidneys, 60 min p.i.): 2.8±0.5 % ID/g
% ID ([7]; Liver, 2 min p.i.): 28.6±2.5 % ID
% ID/g ([7]; Liver, 2 min p.i.): 14.2±2.5 % ID/g
% ID ([7]; Liver, 10 min p.i.): 16.1±1.6 % ID
% ID/g ([7]; Liver, 10 min p.i.): 8.7±1.0 % ID/g
% ID ([7]; Liver, 60 min p.i.): 8.9±3.2 % ID
% ID/g ([7]; Liver, 60 min p.i.): 4.6±2.1 % ID/g
% ID ([7]; Lungs, 2 min p.i.): 1.5±0.4 % ID
% ID/g ([7]; Lungs, 2 min p.i.): 4.5±0.3 % ID/g
% ID ([7]; Lungs, 10 min p.i.): 0.9±0.2 % ID
% ID/g ([7]; Lungs, 10 min p.i.): 2.7±0.1 % ID/g
% ID ([7]; Lungs, 60 min p.i.): 0.5±0.2 % ID
% ID/g ([7]; Lungs, 60 min p.i.): 1.6±1.0 % ID/g
% ID/g ([7]; Muscle, 2 min p.i.): 1.2±0.3 % ID/g
% ID/g ([7]; Muscle, 10 min p.i.): 1.3±0.2 % ID/g
% ID/g ([7]; Muscle, 60 min p.i.): 0.4±0.1 % ID/g
% ID ([7]; Pancreas, 2 min p.i.): 1.1±0.1 % ID
% ID/g ([7]; Pancreas, 2 min p.i.): 5.4±0.9 % ID/g
% ID ([7]; Pancreas, 10 min p.i.): 0.6±0.1 % ID
% ID/g ([7]; Pancreas, 10 min p.i.): 2.7±0.2 % ID/g
% ID ([7]; Pancreas, 60 min p.i.): 0.5±0.2 % ID
% ID/g ([7]; Pancreas, 60 min p.i.): 2.0±0.5 % ID/g
% ID/g ([7]; Skin, 2 min p.i.): 1.3±0.1 % ID/g
% ID/g ([7]; Skin, 10 min p.i.): 2.4±0.3 % ID/g
% ID/g ([7]; Skin, 60 min p.i.): 1.1±0.3 % ID/g
% ID ([7]; Spleen, 2 min p.i.): 0.6±0.2 % ID
% ID/g ([7]; Spleen, 2 min p.i.): 4.0±0.8 % ID/g
% ID ([7]; Spleen, 10 min p.i.): 0.2±0.0 % ID
% ID/g ([7]; Spleen, 10 min p.i.): 2.0±0.2 % ID/g
% ID ([7]; Spleen, 60 min p.i.): 0.2±0.0 % ID
% ID/g ([7]; Spleen, 60 min p.i.): 1.4±0.3 % ID/g
% ID ([7]; Stomach, 2 min p.i.): 1.4±0.2 % ID
% ID ([7]; Stomach, 10 min p.i.): 2.0±0.7 % ID
% ID ([7]; Stomach, 60 min p.i.): 1.8±0.7 % ID
% ID ([7]; Trigeminal nerve, 2 min p.i.): 0.02±0.00 % ID
% ID/g ([7]; Trigeminal nerve, 2 min p.i.): 4.2±0.4 % ID/g
% ID ([7]; Trigeminal nerve, 10 min p.i.): 0.01±0.00 % ID
% ID/g ([7]; Trigeminal nerve, 10 min p.i.): 3.4±0.2 % ID/g
% ID ([7]; Trigeminal nerve, 60 min p.i.): 0.01±0.00 % ID
% ID/g ([7]; Trigeminal nerve, 60 min p.i.): 2.9±0.7 % ID/g
total brain uptake ([7]; control mice, 2 min after injection): 1.6 % ID
total brain uptake ([7]; control mice, 60 min p.i.): 0.1 % ID
SUV in trigeminal nerve, isoflurane versus pentobarbital anaesthesia ([7]; control mice, isoflurane 2% in oxygen compared with pentobarbital 60 mg/kg i.p.): remarkable lower
blood 2 min/60 min ratio [7, 13]: 4.3
trigeminal nerve 2 min/60 min ratio [7, 13]: 1.5
trigeminal nerve-to-blood activity ratio (TRPV1 receptor [8]; mice pretreated with BCTC 10 mg/kg s.c. 1 h before tracer): 1.0
trigeminal nerve-to-blood activity ratio (TRPV1 receptor [8]; mice pretreated with SB366791 10 mg/kg s.c. 1 h before tracer): 1.3
trigeminal nerve-to-blood activity ratio (TRPV1 receptor [9]): 0.8
intact tracer in plasma, of recovered radioactivity ([10]; 2 min after i.v. injection): 52.0±3.0%
radiometabolites in plasma ([10]; 2 min p.i.): 48.0%±3.0
radiometabolites in plasma ([10]; 10 min p.i.): 82.4%±1.9
intact tracer in brain, of total recovered radioactivity ([11]; 2 min after injection): 85.6%±3.7
intact tracer in brain, of total recovered radioactivity ([11]; 10 min after injection): 67.2%±0.7
